In brackets after ≈: the same amount, converted by molar mass.
Tests used:
CYP3A4 = CYP3A4 (Homo sapiens, UniProt P08684); experiment: Inhibition of CYP3A4 at 3 uM by fluorescent method; format: ADME
Summary of the method: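 CYP3A4 inhibition measured by a fluorescent method.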

[1] = Metabolic stability in human liver microsomes assessed as half life; format: ADME, Microsome
Summary of the method: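 Test compound at 1 μM incubated with 1 mg/mL male beagle dog or male human liver microsomal protein. Half-life was determined from compound loss.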

[2] = target: Potassium voltage-gated channel subfamily A member 5 (Homo sapiens, UniProt P22460); experiment: Inhibition of human Kv1.5 expressed in CHO cells by patch-clamp technique; format: cell-based
Chain of Potassium voltage-gated channel subfamily A member 5 (P22460 whole entry): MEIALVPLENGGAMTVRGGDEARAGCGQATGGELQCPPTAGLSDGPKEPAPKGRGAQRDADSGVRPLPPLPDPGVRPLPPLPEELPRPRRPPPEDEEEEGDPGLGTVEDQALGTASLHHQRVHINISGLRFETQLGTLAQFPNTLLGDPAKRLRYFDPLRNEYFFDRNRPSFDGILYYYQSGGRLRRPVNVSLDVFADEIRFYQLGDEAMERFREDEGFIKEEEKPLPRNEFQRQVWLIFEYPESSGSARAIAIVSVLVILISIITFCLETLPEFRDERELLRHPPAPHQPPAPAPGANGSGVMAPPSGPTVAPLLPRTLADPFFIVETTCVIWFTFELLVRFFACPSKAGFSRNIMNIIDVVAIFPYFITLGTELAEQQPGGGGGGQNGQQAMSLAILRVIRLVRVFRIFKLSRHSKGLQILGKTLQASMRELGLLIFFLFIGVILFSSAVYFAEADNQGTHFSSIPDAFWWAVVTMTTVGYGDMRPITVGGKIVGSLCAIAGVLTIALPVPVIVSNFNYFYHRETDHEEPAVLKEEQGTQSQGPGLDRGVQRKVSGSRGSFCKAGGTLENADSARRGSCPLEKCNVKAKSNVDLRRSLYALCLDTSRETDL
Summary of the method: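 Human Kv1.5 stably expressed in CHO cells. IC50 was determined by automated patch clamp on the IonWorks platform.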

[3] = Aqueous solubility at pH 7.4 by direct UV method; format: physicochemical; settings: aqueous medium
Summary of the method: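 Solubility measured in pH 7.4 buffer with direct UV read-out.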

[4] = target: Voltage-gated inwardly rectifying potassium channel KCNH2 (Homo sapiens, UniProt Q12809); experiment: Inhibition of human ERG by patch-clamp technique
Chain of Voltage-gated inwardly rectifying potassium channel KCNH2 (Q12809 whole entry): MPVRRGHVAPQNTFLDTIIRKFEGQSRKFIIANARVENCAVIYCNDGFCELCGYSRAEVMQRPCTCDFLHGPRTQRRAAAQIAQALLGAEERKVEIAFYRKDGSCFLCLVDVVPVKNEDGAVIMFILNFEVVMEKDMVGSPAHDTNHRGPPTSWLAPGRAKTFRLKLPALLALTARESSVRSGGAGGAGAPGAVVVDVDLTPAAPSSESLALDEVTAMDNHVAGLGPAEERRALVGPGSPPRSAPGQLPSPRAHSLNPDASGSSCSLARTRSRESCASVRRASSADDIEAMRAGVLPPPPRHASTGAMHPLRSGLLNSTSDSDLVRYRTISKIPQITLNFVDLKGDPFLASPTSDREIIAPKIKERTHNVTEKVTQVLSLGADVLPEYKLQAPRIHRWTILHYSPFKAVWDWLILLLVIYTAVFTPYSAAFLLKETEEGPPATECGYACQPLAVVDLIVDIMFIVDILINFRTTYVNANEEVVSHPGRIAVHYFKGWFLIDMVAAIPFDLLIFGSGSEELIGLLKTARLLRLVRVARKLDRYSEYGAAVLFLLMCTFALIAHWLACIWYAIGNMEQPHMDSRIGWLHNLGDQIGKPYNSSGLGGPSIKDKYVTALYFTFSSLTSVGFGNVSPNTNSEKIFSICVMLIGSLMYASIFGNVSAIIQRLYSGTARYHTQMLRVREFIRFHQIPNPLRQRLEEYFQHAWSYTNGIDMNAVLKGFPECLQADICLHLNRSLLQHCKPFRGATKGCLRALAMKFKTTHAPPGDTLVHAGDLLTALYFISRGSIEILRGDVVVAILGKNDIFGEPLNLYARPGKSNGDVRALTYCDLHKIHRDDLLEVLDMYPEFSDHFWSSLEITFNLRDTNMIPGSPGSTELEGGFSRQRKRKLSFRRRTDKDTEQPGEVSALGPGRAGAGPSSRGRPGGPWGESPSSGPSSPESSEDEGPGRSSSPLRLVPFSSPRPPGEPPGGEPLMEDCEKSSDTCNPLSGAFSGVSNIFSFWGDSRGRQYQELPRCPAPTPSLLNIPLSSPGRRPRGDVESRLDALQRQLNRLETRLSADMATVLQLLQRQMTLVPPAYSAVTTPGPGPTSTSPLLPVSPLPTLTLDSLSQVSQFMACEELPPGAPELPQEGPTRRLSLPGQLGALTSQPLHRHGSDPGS

Chain of CYP3A4 (P08684 whole entry): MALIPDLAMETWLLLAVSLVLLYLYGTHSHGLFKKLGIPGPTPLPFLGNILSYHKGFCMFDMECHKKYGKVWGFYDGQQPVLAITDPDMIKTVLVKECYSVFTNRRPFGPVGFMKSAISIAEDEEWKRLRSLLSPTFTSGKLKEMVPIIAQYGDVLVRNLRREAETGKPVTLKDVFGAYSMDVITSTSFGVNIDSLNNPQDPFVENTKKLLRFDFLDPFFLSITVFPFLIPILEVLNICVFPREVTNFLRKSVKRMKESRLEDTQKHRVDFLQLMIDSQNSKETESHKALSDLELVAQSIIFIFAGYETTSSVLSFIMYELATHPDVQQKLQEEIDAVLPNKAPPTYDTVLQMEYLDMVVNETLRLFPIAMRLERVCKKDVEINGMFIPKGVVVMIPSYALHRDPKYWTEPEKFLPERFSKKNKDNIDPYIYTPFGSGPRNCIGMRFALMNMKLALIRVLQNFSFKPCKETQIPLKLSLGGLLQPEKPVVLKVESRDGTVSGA

Row | inhibition at 3 µM (CYP3A4) | half-life [1] | IC50 [2] | solubility [3] | Structure (SMILES) | IC50 [4]
1 | 50% | 30 min | 7450 nM | 100 µg/mL (≈ 216 µM) | COCCOc1ccc(C2CN(NS(C)(=O)=O)C(=O)N2CCc2ccc(OC)cc2)cc1 (stereo not drawn) | 
2 | 58% | 18 min | 240 nM | 42 µg/mL (≈ 104 µM) | COc1ccc(CCN2C(=O)N(NS(C)(=O)=O)CC2c2ccc(C)cc2)cc1 (stereo not drawn) | 11200 nM
3 | 0% | 13 min | 900 nM | 100 µg/mL (≈ 229 µM) | COc1ccc(CCN2C(=O)N(NS(=O)(=O)CF)C[C@@H]2c2ccc(OC)cc2)cc1 | 28300 nM
4 | 27% | 30 min | 200 nM | 4 µg/mL (≈ 9.44 µM) | COc1ccc(CCN2C(=O)N(NS(C)(=O)=O)CC2c2ccc(Cl)cc2)cc1 (stereo not drawn) | 
5 | 50% | 16 min | 330 nM | 100 µg/mL (≈ 238 µM) | COc1ccc(CCN2C(=O)N(NS(C)(=O)=O)C[C@@H]2c2ccc(OC)cc2)cc1 | 26700 nM
6 | 78% | 30 min | 160 nM | 1 µg/mL (≈ 2.33 µM) | COc1ccc(CCN2C(=O)N(NS(C)(=O)=O)CC2c2ccc(C3CC3)cc2)cc1 (stereo not drawn) | 8400 nM
7 | 82% | 3 min | 340 nM | 1 µg/mL (≈ 2.02 µM) | COc1ccc(CCN2C(=O)N(NS(=O)(=O)Cc3ccccc3)C[C@@H]2c2ccc(OC)cc2)cc1 | 4400 nM
8 | 53% | 30 min | 240 nM | 26 µg/mL (≈ 58.1 µM) | COc1ccc(CCN2C(=O)N(NS(C)(=O)=O)CC2c2ccc(OC(C)C)cc2)cc1 (stereo not drawn) | 17000 nM
9 | 84% | 29 min | 100 nM | 18 µg/mL (≈ 41.5 µM) | COc1ccc(CCCN2C(=O)N(NS(C)(=O)=O)C[C@@H]2c2ccc(OC)cc2)cc1 | 14100 nM

Reference: ChEMBL document CHEMBL1154688, “Selective Kv1.5 blockers: development of (R)-1-(methylsulfonylamino)-3-[2-(4-methoxyphenyl)ethyl]-4-(4-methoxyphenyl)-2-imidazolidinone (KVI-020/WYE-160020) as a potential treatment for atrial arrhythmia” (J Med Chem, 2009)
